# In paper PMC4121111 (Clinical cancer research : an official journal of the …, 2014):
# Assays:
# GRPR [1] = target: T1, GRPR (Homo sapiens, UniProt P30550); assay: Cell binding study by FACS, PC3 cells; assay type: cell-based; conditions: 3×10^5 cells, 3 pmoles agent in PBS, 15 min, 4 °C, triplicates
# Summary of the method: (§1)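 Cell lines came from ATCC and were grown per supplier instructions. 3×10^5 cells were incubated with 3 pmoles dye-peptide conjugate in PBS for 15 min at 4 °C, and cell fluorescence was measured. A scrambled-peptide conjugate served as control. For PC3 only, specificity was tested by co-incubation with bombesin (1.5×10−11 to 1.5×10−8 moles). Triplicates.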
# GRPR [2] = conditions: cited from earlier work
# [3] = Blood metabolism in living mice; assay type: in vivo
# GRPR in PC3 tumors = GRPR in PC3 tumors (Homo sapiens, UniProt P30550); assay: Photoacoustic imaging of GRPR in PC3 tumors in mice; assay type: in vivo; conditions: 30 to 60 minutes post injection of 10 nmol
# Summary of the method: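 Eight-week-old male nude mice carried flank PC3 xenografts (3 million cells, tumors 0.5–0.7 cm). Imaging used photoacoustic CT at 750 nm (100 views, 100 pulses/view) before and 30 and 60 min after tail-vein injection of 10 nmol agent in 200 µL PBS pH 7.4. The scrambled-peptide control group had n=4 and the active group n=6. 3D filtered back-projection; standard deviation.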
# GRPR [4] = target: T1, GRPR; assay: Cell binding study by FACS, LNCaP cells; assay type: cell-based; conditions: 3×10^5 cells, 3 pmoles agent in PBS, 15 min, 4 °C, triplicates
# Summary of the method: as §1
# T1 sequence (P30550 whole entry): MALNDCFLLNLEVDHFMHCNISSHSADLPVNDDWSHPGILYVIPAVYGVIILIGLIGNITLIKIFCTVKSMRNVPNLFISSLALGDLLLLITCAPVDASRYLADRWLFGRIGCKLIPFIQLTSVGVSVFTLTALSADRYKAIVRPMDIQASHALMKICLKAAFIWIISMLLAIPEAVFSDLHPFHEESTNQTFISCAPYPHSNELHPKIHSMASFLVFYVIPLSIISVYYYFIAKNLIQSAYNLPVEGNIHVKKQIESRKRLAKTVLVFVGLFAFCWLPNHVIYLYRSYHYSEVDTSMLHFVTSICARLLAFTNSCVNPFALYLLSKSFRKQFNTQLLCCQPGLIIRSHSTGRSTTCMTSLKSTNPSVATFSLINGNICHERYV
# GRPR in PC3 tumors, sequence (P30550 whole entry): as above
binding to PC3 cells (cell fluorescence) (GRPR [1]),course of tumor photoacoustic signal over time (GRPR in PC3 tumors),binding to LNCaP cells (cell fluorescence) (GRPR [4]),Substance,binding affinity (GRPR [2]),functional activity (GRPR [2]),blood lifetime [3],level present in blood at 60 minutes postinjection ([3]; HPLC),"composition in mouse blood at 30 minutes post injection (HPLC) ([3]; blood, 30 minutes post injection, HPLC, three mice)","proteolysis in mouse blood ([3]; blood, 30 minutes postinjection, HPLC)","composition in mouse blood at one hour post injection (HPLC) ([3]; blood, 60 minutes post injection, HPLC)"
did not show appreciable binding,,,GGGHdFGWStaAQLV-NH2 [CAA3G-740],,,,,,,
,,,dFQWAVGHStaL-NH2,high affinity binding,antagonist activity,,,,,
intense labeling,increased over time,minimal binding,GGGdFQWAVGHStaL-NH2 [AA3G-740],,,short blood lifetime,low level,major peak observed in blood at 30 minutes post injection was of the parent,no indication of proteolysis,intact agent was still the major component
